Experimental data from different studies.
Organism: Staphylococcus epidermidis
Read-out: microbial growth

SMILES | test | test system | setting | MIC
NCCCC[C@H](N)C(=O)Nc1ccc(-n2nc(C(F)(F)F)cc2-c2ccc3c(c2)Nc2ccccc2S3)cc1 | broth dilution | ATCC35984 | 24 h | 4 mg/L
CC(C)Oc1c(-n2cc(-c3ccc(NC(=O)C(CC(N)=O)NC(=O)c4ccc(NC(=O)c5ccc(C#N)cc5)cc4)cc3)nn2)ccc(C(=O)Nc2ccc(C(=O)O)cc2)c1O (centres unmarked) | – | DSM28765 | – | 0.125 mg/L
O=C(O)CN1C(=O)/C(=C/c2c3ccccc3c(-c3ccc(N(c4ccccc4)c4ccccc4)cc3)c3ccccc23)SC1=S | broth dilution | ATCC12228 | – | > 1000 mg/L
CC[C@H]1OC(=O)[C@H](C)[C@@H](O[C@H]2C[C@@](C)(OC)[C@@H](O)[C@H](C)O2)[C@H](C)[C@@H](O[C@@H]2O[C@H](C)C[C@H](N(C)C)[C@H]2O)[C@](C)(O)C[C@@H](C)C(=O)[C@H](C)[C@@H](O)[C@]1(C)O | broth dilution | 12228 | – | 0.78 µM
NCCCC[C@H](N)C(=O)Nc1ccc(-n2nc(C(F)(F)F)cc2-c2ccc3c(ccc4ccccc43)c2)cc1 | broth dilution | ATCC35984 | 24 h | 4 mg/L
CC(C)Oc1c(NC(=O)c2ccc(NC(=O)c3ccc(NC(=O)[C@H](CC(N)=O)NC(=O)c4ccc(NC(=O)c5ccc(C#N)s5)cc4)cc3)c(OC(C)C)c2O)ccc(C(=O)O)c1O | – | DSM28765 | – | ≤ 0.03 mg/L
NC[C@H]1O[C@H](O[C@H]2[C@H](O)[C@@H](O[C@H]3O[C@H](CO)[C@@H](O)[C@H](N)[C@H]3O)[C@H](N)C[C@@H]2N)[C@H](N)C[C@@H]1O | broth dilution | 12228 | – | 0.78 µM
CN[C@H](CC(C)C)C(=O)N[C@H]1C(=O)N[C@@H](CC(N)=O)C(=O)N[C@H]2C(=O)N[C@H]3C(=O)N[C@H](C(=O)N[C@H](C(=O)O)c4cc(O)cc(O)c4-c4cc3ccc4O)[C@H](O)c3ccc(c(Cl)c3)Oc3cc2cc(c3O[C@@H]2O[C@H](CO)[C@@H](O)[C@H](O)[C@H]2O[C@H]2C[C@](C)(N)[C@H](O)[C@H](C)O2)Oc2ccc(cc2Cl)[C@H]1O | broth dilution | ATCC12228 | – | 0.98 mg/L
O=C(Nc1ncc([N+](=O)[O-])s1)C1CCCCC1 | broth dilution | – | – | 31.3 µM
O=C(O)CN1C(=O)/C(=C/c2c3ccccc3c(-c3ccc(N(c4ccccc4)c4ccccc4)cc3)c3ccccc23)NC1=S | broth dilution | ATCC12228 | – | > 1000 mg/L
CC(C)Oc1c(NC(=O)c2ccc(NC(=O)[C@H](CC(N)=O)NC(=O)c3ccc(NC(=O)c4ccc(C#N)s4)cc3)cc2)ccc(C(=O)Nc2ccc(C(=O)O)cc2)c1O | – | DSM28765 | – | 0.5 mg/L
